Screening results from PubChem.
IMP-1 inh = blocks Pseudomonas aeruginosa IMP-1 metallo-beta-lactamase; inhibition, % at 5.6 µM; 0.45% of 290,000 active; purified IMP-1, nitrocefin hydrolysis, epi-absorbance fluorescence; AID 1556;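 active means inhibition above the mean plus 3 SD of all compounds in the same screening run, cut at about 4.5% in these data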;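 further: 0% = IMP-1 with DMSO and 100% = DMSO wells lacking enzyme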
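Test system: recombinant IMP-1 enzyme, purified / Medium: HEPES buffer pH 7.1 with ZnSO4 and Brij 35 / Doses: single dose, 5.6 µM / Times: 25 °C, 15 min preincubation, 25 min reaction / Detection: Epi-absorbance via hydrolysed-nitrocefin quenching of white-plate fluorescence, 480/530 nm, EDTA stop / Evaluation: percent inhibition from optical density relative to buffer-blank wells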
VIM-2 inh = blocks Pseudomonas aeruginosa VIM-2 metallo-beta-lactamase; purified VIM-2, nitrocefin hydrolysis, epi-absorbance fluorescence; inhibition, % at 5.6 µM; AID 1527; 0.89% of 290,000 active;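 active means inhibition above the mean of all tested compounds plus 3 SD, cutoff set per screening run, cut at about 7.5% in these data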;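 further: red hydrolysis product quenches plate fluorescence so inhibitors raise well fluorescence; 0% = enzyme with DMSO and 100% = DMSO without enzyme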
FID counter = fluorescent intercalator displacement, NS3 helicase counter-screen; DNA fluorescent intercalator displacement, fluorescence; inhibition, % at 7.9 µM; 0.17% of 290,000 active; AID 1845; in the data active means inhibition above about 37%;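 further: 0% = vehicle and 100% = reference compound; higher means more ethidium bromide displaced from hairpin DNA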
core dimer inh = blocks dimerization of HCV core protein; TR-FRET GST/Flag-core106 dimerization, 1536-well; inhibition, % at 5 µM; 0.33% of 300,000 active; AID 1899;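 active means inhibition above the mean of all tested compounds plus 3 SD, set per screening campaign, cut at about 45% in these data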
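Assay system – GST-tagged and Flag-tagged HCV core protein residues 1-106 · Quantity – core106 proteins, GST 13.5 nM and Flag 17 nM · Benchmarks – unlabelled core106 and no-GST-core106 wells · Read-out basis – percent inhibition of core106 dimerization signal · Detection – time-resolved FRET, ex 340 nm, em 617 and 671 nm · Schedule – 4 h at 22.5 °C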
VIM-2 inh confirm = VIM-2 inhibition, confirmation assay. inhibition, % at 5.6 µM. shares compounds with IMP-1 inh. purified VIM-2 enzyme, nitrocefin absorbance. 73% of 200 active; in the data active means inhibition above about 8%;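 further: 0% = enzyme with vehicle and 100% = no enzyme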
TEM-1 inh 2 = blocks E. coli TEM-1 beta-lactamase, VIM-2 IMP-1 counter-screen. shares compounds with IMP-1 inh. nitrocefin absorbance inhibition. inhibition, % at 5.6 µM. 50% of 200 active. AID 2184; in the data active means inhibition above about 0.66%
Target sequence (P62593 whole entry, looked up): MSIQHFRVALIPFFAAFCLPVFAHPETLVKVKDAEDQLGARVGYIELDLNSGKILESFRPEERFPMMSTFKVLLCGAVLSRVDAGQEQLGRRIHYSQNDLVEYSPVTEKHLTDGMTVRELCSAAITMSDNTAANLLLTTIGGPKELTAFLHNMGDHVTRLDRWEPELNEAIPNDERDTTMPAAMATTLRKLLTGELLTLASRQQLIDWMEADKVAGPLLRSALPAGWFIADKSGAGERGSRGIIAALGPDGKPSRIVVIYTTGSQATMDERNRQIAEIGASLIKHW
IMP-1 inh conf = confirmation of P. aeruginosa IMP-1 metallo-beta-lactamase inhibitors; inhibition, % at 5.6 µM; shares compounds with IMP-1 inh; purified IMP-1 enzyme, absorbance substrate hydrolysis; 60% of 200 active; AID 2189; in the data active means inhibition above about 4.9%;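 further: 0% = enzyme with vehicle and 100% = vehicle without enzyme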
The depositor's hits bear a star; . = no result shown. Sampled rows, rich in hits. Any-hit rate of the full collection: about 1.6%.

SMILES | IMP-1 inh | VIM-2 inh | FID counter | core dimer inh | VIM-2 inh confirm | TEM-1 inh 2 | IMP-1 inh conf
CCCCNc1ccc2c3c(cccc13)C(=O)N(CCCC)C2=O | 12.2* | 14.6* | -12.8 | . | 22.3* | 62.7* | 18.3*
O=C(CSc1nc(-c2ccco2)cc(C(F)(F)F)n1)N1CCSCC1 | -1.7 | 0.6 | -26.6 | 7.2 | . | . | .
Cc1ccc2[nH]cc(/C=C/c3cc[n+](C)cc3)c2c1 | 5.7* | 15.0* | 16.5 | . | 14.7* | 5.1* | 5.9*
CCOC(=O)c1sc(NC(=O)CSc2n[nH]c(-c3ccncc3)n2)c(C#N)c1C | -1.0 | -4.5 | -4.4 | -0.3 | . | . | .
NS(=O)(=O)c1ccc(CCNC(=O)C(=O)NCC2OCCN2S(=O)(=O)c2cccs2)cc1 (configuration not stated) | 0.9 | 0.7 | -7.4 | 4.5 | . | . | .
O=C1CCN2C=Nc3cccc4ccc1c2c34 | 12.1* | 12.1* | -0.9 | -7.2 | 31.6* | 28.5* | 24.4*
O=C1/C(=C\c2cc(Cl)c(O)c(Cl)c2)SC(=S)N1Cc1ccccc1 | 18.4* | 17.5* | -0.9 | . | 17.7* | 54.5* | 14.5*
O=C1/C(=C/c2cccnc2)SC(=S)N1c1ccc(O)cc1 | 6.0* | 9.2* | -6.2 | 1.9 | 11.2* | -2.7 | -1.7
O=C(NCCCn1ccnc1)C(=O)NCC1OCCN1S(=O)(=O)c1ccc(Cl)cc1 (configuration not stated) | 1.1 | -2.3 | -1.1 | -21.9 | . | . | .
CC12CCC(C(=O)N(CC(=O)O)C1=O)C2(C)C (configuration not stated) | -1.4 | -1.5 | 16.7 | -2.5 | . | . | .
O=C(CC(SCc1ccco1)c1ccc(O)cc1)c1cccs1 (configuration not stated) | 16.1* | 7.7 | 2.9 | 1.2 | 9.2* | -4.0 | -0.2
CCOC(CNC(=O)c1cccn2c(=O)c3cc(Cl)ccc3nc12)OCC | -1.6 | -2.5 | -12.7 | 3.9 | . | . | .
Cc1cc(C)nc(NC(=S)Nc2ccccc2)n1 | -1.5 | -4.8 | -6.7 | -1.4 | . | . | .
COc1ccc(C(=O)C2CCCN(C(=O)Cc3c(C)noc3C)C2)cc1OC (configuration not stated) | -2.7 | -1.3 | -18.0 | -3.4 | . | . | .
O=C(Nc1cc(S(=O)(=O)N2CCOCC2)ccc1-n1cncn1)c1ccc(Cl)cc1 | -1.9 | -2.9 | -10.5 | 5.5 | . | . | .
COc1cc(C(=O)Nc2nnc(Cc3ccccc3)s2)cc(OC)c1OC | -2.7 | -2.6 | -27.2 | . | . | . | .
COc1ccccc1CNCc1ccc(OC)c(OC)c1OC | -4.4 | 0.2 | 2.7 | -4.6 | . | . | .
CC[n+]1ccc(/C=C/c2c[nH]c3ccccc23)cc1 | 5.6* | 8.2* | 9.9 | -19.7 | 8.1* | 2.7* | 3.8
C#CCOCCOCCOCCNc1nc(N2CCN(C(=O)[C@H]([C@@H](C)CC)n3cc([C@@H](N)Cc4ccc(O)cc4)nn3)CC2)nc(N2CCN(C(=O)[C@H](Cc3ccc(O)cc3)n3cc([C@@H](N)CC(C)C)nn3)CC2)n1 | -3.4 | -4.0 | 35.8 | 1.1 | . | . | .
CCOc1ccc(-c2cc(C(=O)NCCCn3ccnc3)c3cc(Br)ccc3n2)cc1 | 32.7* | 17.1* | 24.1 | -1.0 | 20.6* | -2.0 | 41.4*
Cc1nn(-c2ccccc2)c(Cl)c1/C=C(\CC(=O)O)c1nc2ccccc2s1 | 8.4* | 23.8* | -44.1 | 20.9 | 37.2* | -4.7 | 5.5*
Cc1nn(-c2ccc(F)cc2)c(Cl)c1/C=C(\CC(=O)O)c1nc2ccccc2s1 | 7.9* | 32.2* | -34.2 | 7.7 | 34.1* | -2.1 | 1.0
CCCc1nc2c([nH]1)c(=O)n(C)c(=O)n2C | -2.5 | -2.4 | -0.9 | -3.7 | . | . | .
CC(C)C(CCN1C(=O)c2ccccc2C1=O)c1ccco1 (configuration not stated) | 7.3* | 15.1* | -14.9 | 4.1 | 32.6* | -1.0 | 18.6*
CN(C)c1ccc(NC(=O)Nc2ccc3c(c2)nnn3C)cc1 | -4.5 | -1.9 | -0.1 | -42.6 | . | . | .
CCCN1C(=O)c2cccc3c(N4CCCCC4)ccc(c23)C1=O | 23.6* | 32.2* | -20.0 | -1.8 | 11.8* | 6.5* | 5.5*
CC(C)(C)c1ccc(-c2c(C(=O)O)c(C(=O)O)c3n2CSC3)cc1 | 20.4* | 20.2* | -3.1 | 13.7 | 17.3* | -4.8 | 12.4*
COc1ccc(/C=C2\SC(=O)NC2=S)cc1OC | 6.8* | 11.9* | 1.9 | -6.9 | 3.4 | -8.9 | -4.7
O=C(O)CCS(=O)(=O)Cc1ccccc1F | -6.9 | -2.6 | -0.5 | 2.1 | . | . | .
CCC(CO)NCc1ccc(OCC(=O)Nc2cccc(C(F)(F)F)c2)c(OC)c1 (configuration not stated) | -3.5 | -2.1 | 19.5 | 3.0 | . | . | .
